In article PMC6146057 (ACS chemical neuroscience, 2018):
Substitutions are numbered along the chain they refer to. Several values for one entry are separate records, joined by “and”; a condition that tells them apart may be missing. Identical values can stand only once. Entries after “also recorded” stand apart in the source; their conditions may differ.

Experiments:
[1] = target: T1, M1 (Homo sapiens, UniProt P11229); assay: Calcium mobilization assay, high expression human M1 cell line; assay type: cell-based
T1 sequence (P11229 1-460): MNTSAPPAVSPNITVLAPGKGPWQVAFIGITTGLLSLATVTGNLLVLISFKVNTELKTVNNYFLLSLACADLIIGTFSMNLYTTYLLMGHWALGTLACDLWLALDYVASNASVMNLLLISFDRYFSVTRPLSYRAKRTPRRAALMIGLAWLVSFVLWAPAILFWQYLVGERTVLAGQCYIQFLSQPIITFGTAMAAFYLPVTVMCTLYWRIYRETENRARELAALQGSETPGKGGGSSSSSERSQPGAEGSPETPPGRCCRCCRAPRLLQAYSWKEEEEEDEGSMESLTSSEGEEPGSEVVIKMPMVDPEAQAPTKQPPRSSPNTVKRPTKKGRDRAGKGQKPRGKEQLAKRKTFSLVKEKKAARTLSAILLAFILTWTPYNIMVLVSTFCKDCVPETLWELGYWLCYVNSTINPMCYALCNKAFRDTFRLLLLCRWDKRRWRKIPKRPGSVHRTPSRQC
How it was run: (§1)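 Muscarinic receptor-expressing CHO cells were plated at 20,000 cells/well in medium without G418 the day before. They were loaded with 1.15 μM Fluo-4 AM for 45 min at 37 °C in HBSS with 20 mM HEPES and 2.5 mM probenecid. Test compound (10-point 1:3 series, top final 30 μM) was added for 2.5 min, then EC20 ACh for 1 min. Calcium flux was fitted with a four-parameter logistic curve.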

[2] = target: T2, rat M1 (Rattus norvegicus, UniProt P08482); assay: [3H]-NMS competition radioligand binding; conditions: up to 30 μM, rat M1-CHO membranes
T2 sequence (P08482 1-460): T1 sequence (P11229 1-460) with A5V, T254S, P309S, R320K, A337G, I413V
How it was run: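 Rat M1-CHO membranes (10 μg) were incubated with test compound (11-point 1:3 series, top final 30 μM) and 0.088 nM [3H]-NMS (Kd). Binding buffer was 20 mM HEPES, 10 mM MgCl2 and 100 mM NaCl, pH 7.4, for 1 h at room temperature with shaking. Nonspecific binding was defined with 10 μM atropine. Samples were filtered, washed three times with ice-cold Tris buffer and counted by scintillation.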

[3] = Rat brain homogenate binding; assay type: in vitro ADME
[4] = target: T3, mouse M1 (Mus musculus, UniProt P12657); assay: Calcium mobilization assay, mouse M1 cell line with low expression; assay type: cell-based
T3 sequence (P12657 1-460): T1 sequence (P11229 1-460) with A5V, T254S, R320K, A337G, I413V

[5] = system: rats; assay: Modified Irwin Toxicology Battery in rats; assay type: in vivo, rat; conditions: 56.6 mg/kg i.p.
How it was run: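 Rats received vehicle or test compound at 56.6 mg/kg i.p. in 10% Tween 80 (2 mL/kg; n = 3) after baseline assessment. A blinded observer scored autonomic and somatomotor parameters at 15, 30, 60, 180 and […].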

[6] = system: mice; assay: High dose phenotypic mouse seizure liability screen; assay type: in vivo; conditions: 100 mg/kg i.p., up to 3 h
[7] = system: rat M2-M5; assay: Calcium mobilization selectivity, rat M2-M5; assay type: cell-based; conditions: Figure 4B
How it was run: as §1

[8] = system: 68 GPCRs, ion channels, and transporters; assay: Eurofins Lead Profiling panel; assay type: binding; conditions: @10 μM, 68 targets
[9] = system: rats; assay: Contextual fear conditioning, risperidone-induced deficit; assay type: in vivo, rat; conditions: 10 mg/kg VU0486846 coadministered with 3 mg/kg risperidone
[10] = target: T1, M1; assay: M1 PAM potency at increasing ACh concentration; assay type: cell-based; conditions: for EC50: M1 PAM potency
[11] = Rat brain:plasma distribution; assay type: in vivo; conditions: male, Sprague-Dawley, brain and plasma, intravenous
How it was run: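 Dual-cannulated male Sprague–Dawley rats received a cassette IV dose of 0.2–0.25 mg/kg per compound via the jugular vein. The vehicle was about 10% ethanol, 40% PEG400 and 50% DMSO. Carotid blood and brain were collected at 0.25 h. Brains were rinsed in PBS, snap frozen and bead-homogenised, and plasma and brain were analysed by LC/MS/MS.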

[12] = target: cytochrome P450 3A4 (Homo sapiens, UniProt P08684); assay: CYP450 inhibition in human liver microsomes, 3A4; assay type: in vitro ADME
[13] = ACh concentration increased to EC70

cytochrome P450 3A4, sequence (P08684 whole entry): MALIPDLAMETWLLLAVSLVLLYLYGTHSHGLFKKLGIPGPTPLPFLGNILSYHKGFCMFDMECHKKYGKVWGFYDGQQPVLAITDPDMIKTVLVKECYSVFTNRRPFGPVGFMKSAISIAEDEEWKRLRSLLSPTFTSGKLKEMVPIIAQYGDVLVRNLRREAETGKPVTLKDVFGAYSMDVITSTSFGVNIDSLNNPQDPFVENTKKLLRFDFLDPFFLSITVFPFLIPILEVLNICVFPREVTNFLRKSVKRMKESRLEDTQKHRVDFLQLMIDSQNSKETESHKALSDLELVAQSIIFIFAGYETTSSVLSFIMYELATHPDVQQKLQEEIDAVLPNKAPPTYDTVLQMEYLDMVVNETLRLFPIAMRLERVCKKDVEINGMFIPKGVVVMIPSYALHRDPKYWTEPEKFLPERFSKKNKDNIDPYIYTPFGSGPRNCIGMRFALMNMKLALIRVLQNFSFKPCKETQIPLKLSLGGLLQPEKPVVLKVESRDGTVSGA

EC50 ([1]; Human M1 CRC EC50, Figure 4A): 0.308 µM | EC50 ([1]; M1 PAM EC50, human M1, high expression line, EC20 ACh): 0.31 µM | EC50 ([1]; M1 PAM pEC50, human M1, high expression line, EC20 ACh): 0.295 µM | EC50 ([1]; M1 agonist activity pEC50, human M1, high expression line, compound alone): 4.07 µM and 4.27 µM | M1 PAM efficacy, % ACh Max ([1]; human M1, high expression line): 85 ± 2 % ACh Max | M1 agonist activity, % ACh Max ([1]; human M1, high expression line, compound alone): 39 ± 3 % ACh Max and 29 ± 6 % ACh Max | fraction unbound [3]: 0.03 | EC50 ([4]; M1 PAM EC50, mouse M1 cell line): 0.6 µM | EC50 ([4]; M1 PAM pEC50, mouse M1 cell line): 0.562 µM | M1 PAM efficacy, % ACh Max ([4]; mouse M1 cell line): 77 ± 4 % ACh Max | M1 agonism, % ACh Max ([4]; mouse M1 cell line, compound alone): 9 ± 1 % ACh Max | M1 PAM efficacy, % ACh Max [10, 13]: 90 ± 1 % ACh Max | EC50 [10, 13]: 0.068 ± 0.011 µM | EC50 ([10]; very low level of ACh (~EC9)): 0.43 ± 0.12 µM | M1 PAM efficacy, % ACh Max ([10]; very low level of ACh (~EC9)): 84 ± 2 % ACh Max | Kp at 0.25 h [11]: 0.18 | Kp uu at 0.25 h [11]: 0.05 | IC50 [12]: 5 µM
Structure (SMILES): O=C(N[C@H]1CCCC[C@@H]1O)[C@H]1CN(Cc2ccc(-n3cccn3)cc2)c2ccccc2O1 [VU0486846, (2R)-N-[(1S,2S)-2-Hydroxycyclohexyl]-4-[(4-pyrazol-1-ylphenyl)-methyl]-2,3-dihydro-1,4-benzoxazine-2-carboxamide]
Inhibition of orthosteric [3H]-NMS binding [2]: no displacement of [^3H]-NMS binding; also recorded: does not substantially inhibit binding | free brain levels [5]: 0.032 µM | free terminal plasma exposure [5]: 489 nM | total brain levels [5]: 1.15 µM | total terminal plasma exposure [5]: 4.4 µM | Cholinergic side effects or adverse effects ([5]; 3 h evaluation period): did not produce any cholinergic side effects or pronounced adverse effects | Seizure liability [6]: devoid of seizure liability | Activity at rat M2–M5 (selectivity) [7]: highly selective | Activity at rat M2–M5 (selectivity) ([7]; listed as 16): inactive | inhibition at any target in the panel [8]: ≤ 50% | Conditioned freezing [9]: restored conditioned freezing to vehicle-treated control levels
